Data published in ChEMBL document CHEMBL1153486, “Discovery of a class of potent gap-junction modifiers as novel antiarrhythmic agents” (Bioorg Med Chem Lett, 2009).
Active and inactive are the calls of the source. The calls are words filed in the database; no cut-off is given here.

Key:
Mus musculus [1] = assay: Antiarrhythmic activity in calcium chloride-induced mouse arrhythmia model assessed as prolongation of time to conduct cardiac block at 10 pmol/kg, iv relative to control; assay type: functional, Heart
Procedure, shortened: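 Mice received an intravenous infusion of CaCl2 after IV test compound. The read-out was time to cardiac conduction block, expressed as percent increase over control. Values are means of at least three experiments with standard deviation.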

[2] = Stability in rat plasma after 3 hrs; assay type: ADME, cell-free; conditions: read-out: Stability
Procedure, shortened: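 Rat plasma incubation for 3 h; stability reported as percent of compound remaining.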

[3] = Clearance in dog at 2.3 mg/kg, iv; assay type: ADME, organism-based, Canis lupus familiaris; parameters: dose 2.3 mg/kg, route intravenous; conditions: in vivo
Procedure, shortened: (§1)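 Dogs were dosed IV at 1 mg/kg and PO at 5 mg/kg; one compound was given 2.3 mg/kg IV and 7.8 mg/kg oral. Values are means of at least three animals, or two animals where no SD is given.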

[4] = Half life in dog at 2.3 mg/kg, iv; assay type: ADME, organism-based, Canis lupus familiaris; parameters: dose 2.3 mg/kg, route intravenous; conditions: in vivo; procedure, shortened: as §1
Mus musculus [5] = assay: Oral bioavailability in CD1 mouse at 1.6 mg/kg; assay type: ADME, organism-based; conditions: in vivo
[6] = Tmax in CD1 mouse at 5 mg/kg, po; conditions: in vivo
[7] = Oral bioavailability in dog at 7.8 mg/kg; assay type: ADME, organism-based, Canis lupus familiaris; conditions: in vivo; procedure, shortened: as §1
[8] = AUC in dog at 7.8 mg/kg, po; assay type: ADME, organism-based, Canis lupus familiaris; parameters: dose 7.8 mg/kg, route oral; conditions: plasma; procedure, shortened: as §1
[9] = Cmax in CD1 mouse at 5 mg/kg, po; conditions: in vivo
[10] = Metabolic stability in rat liver microsomes assessed as half life; assay type: ADME, Microsome
[11] = Half life in CD1 mouse at 5 mg/kg, po; conditions: in vivo
[12] = Half life in CD1 mouse at 1.6 mg/kg, iv; assay type: ADME, organism-based; parameters: dose 1.6 mg/kg, route intravenous; conditions: in vivo
Procedure, shortened: (§2)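 CD-1 mice were dosed IV at a nominal 1 mg/kg (actual 0.77 mg/kg or 1.6 mg/kg for some compounds) and PO at 5 mg/kg. Parameters were derived from mean drug concentration, N = 3 animals/time point.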

[13] = Cmax in dog at 7.8 mg/kg, po; assay type: ADME, organism-based, Canis lupus familiaris; parameters: dose 7.8 mg/kg, route oral; conditions: in vivo; procedure, shortened: as §1
[14] = target: Voltage-gated inwardly rectifying potassium channel KCNH2 (Homo sapiens, UniProt Q12809); assay: Inhibition of human ERG
Chain of Voltage-gated inwardly rectifying potassium channel KCNH2 (Q12809 whole entry): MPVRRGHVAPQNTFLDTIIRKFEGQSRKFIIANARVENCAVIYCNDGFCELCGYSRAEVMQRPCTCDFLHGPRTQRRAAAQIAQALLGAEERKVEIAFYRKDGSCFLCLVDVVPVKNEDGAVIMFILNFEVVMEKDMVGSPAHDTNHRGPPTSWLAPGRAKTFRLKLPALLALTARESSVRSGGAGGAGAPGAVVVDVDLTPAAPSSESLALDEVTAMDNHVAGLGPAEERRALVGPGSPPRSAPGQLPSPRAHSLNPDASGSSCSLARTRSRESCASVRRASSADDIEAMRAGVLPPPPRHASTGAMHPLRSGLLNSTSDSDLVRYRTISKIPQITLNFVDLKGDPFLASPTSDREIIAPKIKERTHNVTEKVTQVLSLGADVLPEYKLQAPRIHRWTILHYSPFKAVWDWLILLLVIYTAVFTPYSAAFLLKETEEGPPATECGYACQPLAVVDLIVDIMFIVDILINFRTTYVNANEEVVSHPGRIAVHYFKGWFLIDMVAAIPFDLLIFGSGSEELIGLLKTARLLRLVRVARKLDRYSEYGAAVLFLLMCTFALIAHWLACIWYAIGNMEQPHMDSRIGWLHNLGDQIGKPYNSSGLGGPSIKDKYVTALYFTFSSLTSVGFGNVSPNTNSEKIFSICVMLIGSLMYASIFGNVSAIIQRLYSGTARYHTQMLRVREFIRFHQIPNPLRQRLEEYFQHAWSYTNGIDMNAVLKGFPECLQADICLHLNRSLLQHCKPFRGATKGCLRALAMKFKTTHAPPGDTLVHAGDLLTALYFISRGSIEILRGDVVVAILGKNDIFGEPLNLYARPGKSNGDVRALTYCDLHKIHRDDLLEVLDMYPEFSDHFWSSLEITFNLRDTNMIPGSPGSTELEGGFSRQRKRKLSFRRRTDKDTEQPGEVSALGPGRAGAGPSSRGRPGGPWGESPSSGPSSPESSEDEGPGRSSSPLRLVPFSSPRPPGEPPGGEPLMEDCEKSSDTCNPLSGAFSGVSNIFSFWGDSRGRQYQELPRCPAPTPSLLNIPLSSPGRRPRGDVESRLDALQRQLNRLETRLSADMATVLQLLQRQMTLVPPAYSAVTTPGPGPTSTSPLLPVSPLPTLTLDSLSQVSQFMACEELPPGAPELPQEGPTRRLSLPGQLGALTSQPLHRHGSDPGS

[15] = Tmax in dog at 7.8 mg/kg, po; assay type: ADME, organism-based, Canis lupus familiaris; parameters: dose 7.8 mg/kg, route oral; conditions: in vivo
Mus musculus [16] = assay: Antiarrhythmic activity in calcium chloride-induced mouse arrhythmia model assessed as prolongation of time to conduct cardiac block at 1 to 30 mg/kg, po relative to control; assay type: functional, organism-based; conditions: Heart
Procedure, shortened: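 Compounds were given orally at 1–30 mg/kg to mice, which then received an intravenous CaCl2 infusion. The read-out was prolongation of time to conduction block versus control.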

[17] = Inhibition of CYP450; assay type: ADME
[18] = Volume of distribution at steady state in CD1 mouse at 1.6 mg/kg, iv; assay type: ADME, organism-based; parameters: dose 1.6 mg/kg, route intravenous; conditions: in vivo, read-out: Vdss; procedure, shortened: as §2
[19] = Half life in dog at 7.8 mg/kg, po; assay type: ADME, organism-based, Canis lupus familiaris; parameters: dose 7.8 mg/kg, route oral; conditions: in vivo; procedure, shortened: as §1
[20] = Volume of distribution at steady state in dog at 2.3 mg/kg, iv; assay type: ADME, organism-based, Canis lupus familiaris; parameters: dose 2.3 mg/kg, route intravenous; conditions: in vivo, read-out: Vdss; procedure, shortened: as §1
Mus musculus [21] = assay: AUC in CD1 mouse at 5 mg/kg, po; conditions: in vivo
[22] = Metabolic stability in human liver microsomes assessed as half life; assay type: ADME, Microsome
[23] = Cmax in dog at 5 mg/kg, po; assay type: ADME, organism-based, Canis lupus familiaris; parameters: dose 5 mg/kg, route oral; conditions: in vivo; procedure, shortened: as §1
Canis familiaris [24] = assay: Half life in dog at 1 mg/kg, iv; assay type: ADME, organism-based, Canis lupus familiaris; parameters: dose 1 mg/kg, route intravenous; conditions: in vivo; procedure, shortened: as §1
[25] = Volume of distribution at steady state in CD1 mouse at 0.77 mg/kg, iv; assay type: ADME, organism-based; parameters: dose 0.77 mg/kg, route intravenous; conditions: in vivo, read-out: Vdss; procedure, shortened: as §2
[26] = Half life in dog at 5 mg/kg, po; assay type: ADME, organism-based, Canis lupus familiaris; parameters: dose 5 mg/kg, route oral; conditions: in vivo; procedure, shortened: as §1
[27] = AUC in dog at 5 mg/kg, po; assay type: ADME, organism-based, Canis lupus familiaris; parameters: dose 5 mg/kg, route oral; conditions: plasma; procedure, shortened: as §1
[28] = Half life in CD1 mouse at 0.77 mg/kg, iv; assay type: ADME, organism-based; parameters: dose 0.77 mg/kg, route intravenous; conditions: in vivo; procedure, shortened: as §2
[29] = Oral bioavailability in dog at 5 mg/kg; assay type: ADME, organism-based, Canis lupus familiaris; conditions: in vivo; procedure, shortened: as §1
[30] = Tmax in dog at 5 mg/kg, po; assay type: ADME, organism-based, Canis lupus familiaris; parameters: dose 5 mg/kg, route oral; conditions: in vivo
Mus musculus [31] = assay: Oral bioavailability in CD1 mouse at 0.77 mg/kg; assay type: ADME, organism-based; conditions: in vivo
Canis familiaris [32] = assay: Volume of distribution at steady state in dog at 1 mg/kg, iv; assay type: ADME, organism-based, Canis lupus familiaris; parameters: dose 1 mg/kg, route intravenous; conditions: in vivo; procedure, shortened: as §1
Mus musculus [33] = assay: AUC in CD1 mouse at 5 mg/kg, po; conditions: in vivo; remark: listed apart in the source
Mus musculus [34] = assay: Antiarrhythmic activity in calcium chloride-induced mouse arrhythmia model assessed as prolongation of time to conduct cardiac block at 20 pmol/kg, iv relative to control; assay type: functional, Heart
Procedure, shortened: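 A medium-throughput IV screen in the mouse CaCl2 infusion arrhythmia model (n = 7–11). Time to conduction block was expressed as percent of saline control.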

[35] = Cmax in CD1 mouse at 0.77 mg/kg, po; assay type: ADME, organism-based; parameters: dose 0.77 mg/kg, route oral; conditions: in vivo
[36] = Half life in CD1 mouse at 0.77 mg/kg, po; assay type: ADME, organism-based; parameters: dose 0.77 mg/kg, route oral; conditions: in vivo
[37] = Tmax in CD1 mouse at 0.77 mg/kg, po; assay type: ADME, organism-based; parameters: dose 0.77 mg/kg, route oral; conditions: in vivo
[38] = Half life in CD1 mouse at 1 mg/kg, iv; assay type: ADME, organism-based; parameters: dose 1 mg/kg, route intravenous; conditions: in vivo; procedure, shortened: as §2
[39] = Cmax in CD1 mouse at 5 mg/kg, po; assay type: ADME, organism-based; parameters: dose 5 mg/kg, route oral; conditions: in vivo; procedure, shortened: as §2
[40] = Volume of distribution at steady state in CD1 mouse at 1 mg/kg, iv; assay type: ADME, organism-based; parameters: dose 1 mg/kg, route intravenous; conditions: in vivo, read-out: Vdss; procedure, shortened: as §2
[41] = AUC in CD1 mouse at 5 mg/kg, po; assay type: ADME, organism-based; parameters: dose 5 mg/kg, route oral; conditions: plasma; procedure, shortened: as §2
[42] = Clearance in CD1 mouse at 1 mg/kg, iv; assay type: ADME, organism-based; parameters: dose 1 mg/kg, route intravenous; conditions: in vivo; procedure, shortened: as §2
[43] = Oral bioavailability in CD1 mouse at 5 mg/kg; assay type: ADME, organism-based; conditions: in vivo; procedure, shortened: as §2
[44] = Half life in CD1 mouse at 5 mg/kg, po; assay type: ADME, organism-based; parameters: dose 5 mg/kg, route oral; conditions: in vivo; procedure, shortened: as §2
[45] = Tmax in CD1 mouse at 5 mg/kg, po; assay type: ADME, organism-based; parameters: dose 5 mg/kg, route oral; conditions: in vivo; procedure, shortened: as §2

Structure (SMILES): CC(C)[C@@H](C)NC(=O)[C@@H]1C[C@@H](NC(=O)c2ccccc2)CN1C(=O)CN
- Activity (Mus musculus [1]): 120.1%
- remaining at 3 h [2]: 89%

Structure (SMILES): O=CNCC(=O)N1C[C@H](NC(=O)c2ccccc2)C[C@H]1C(=O)O
- clearance [3]: 5 mL/min/kg
- half-life [4]: 1.5 h
- F (Mus musculus [5]): 2%
- Tmax [6]: 0.25 h
- bioavailability [7]: 13%
- AUC [8]: 3820 ng·h/mL
- Cmax [9]: 89 ng/mL
- half-life [10]: > 0.5 h
- half-life [11]: 1.4 h
- half-life [12]: 0.4 h
- Cmax [13]: 737 ng/mL
- Activity [14]: Not Active
- Activity (Mus musculus [1]): 170.4%
- Tmax [15]: 1.4 h
- Activity (Mus musculus [16]): Active
- Activity [17]: Not Active
- Vd [18]: 0.2 L/kg
- half-life [19]: 6.2 h
- Vd [20]: 0.4 L/kg
- remaining at 3 h [2]: 100%
- AUC (Mus musculus [21]): 144 ng·h/mL
- half-life [22]: > 0.5 h

Structure (SMILES): NCC(=O)N1C[C@H](NC(=O)c2ccccc2)C[C@H]1C(=O)O [DANEGAPTIDE]
- Cmax [23]: 799 ng/mL
- t1/2 (Canis familiaris [24]): 6.3 h
- Vd [25]: 2.7 L/kg
- half-life [26]: 4 h
- AUC [27]: 4790 ng·h/mL
- half-life [28]: 1.6 h
- bioavailability [29]: 14%
- Tmax [30]: 1.1 h
- F (Mus musculus [31]): 6%
- Vdss (Canis familiaris [32]): 8 L/kg
- Activity (Mus musculus [1]): 206.6%
- AUC (Mus musculus [33]): 73 ng·h/mL
- Activity (Mus musculus [34]): 149.8%
- remaining at 3 h [2]: 93%
- Cmax [35]: 26 ng/mL
- half-life [36]: 1.9 h
- Tmax [37]: 0.5 h

Structure (SMILES): NCC(=O)N1C[C@H](NC(=O)c2ccccc2)C[C@H]1C(=O)NC1CCOCC1
- Activity (Mus musculus [1]): 99.4%
- remaining at 3 h [2]: 81%

Structure (SMILES): NCC(=O)N1C[C@H](NC(=O)c2ccccc2)C[C@H]1C(=O)NC1CCCC1
- Activity (Mus musculus [1]): 110.6%
- remaining at 3 h [2]: 90%

Structure (SMILES): CCNC(=O)[C@@H]1C[C@@H](NC(=O)c2ccccc2)CN1C(=O)CN
- Activity (Mus musculus [1]): 137.2%
- remaining at 3 h [2]: 100%

Structure (SMILES): CNC(=O)[C@@H]1C[C@@H](NC(=O)c2ccccc2)CN1C(=O)CN
- Activity (Mus musculus [1]): 145%
- remaining at 3 h [2]: 87%

Structure (SMILES): CC(=O)NCC(=O)N1C[C@H](NC(=O)c2ccccc2)C[C@H]1C(=O)O
- half-life [38]: 0.3 h
- Cmax [39]: 38 ng/mL
- Vd [40]: 0.3 L/kg
- AUC [41]: 66 ng·h/mL
- clearance [42]: 24 mL/min/kg
- half-life [10]: > 0.5 h
- Activity [14]: Not Active
- bioavailability [43]: 2%
- Activity (Mus musculus [1]): 165.7%
- half-life [44]: 1.2 h
- Activity (Mus musculus [16]): Active
- Activity [17]: Not Active
- remaining at 3 h [2]: 100%
- half-life [22]: > 0.5 h
- Tmax [45]: 0.25 h

Structure (SMILES): CC(C)(C)NC(=O)[C@@H]1C[C@@H](NC(=O)c2ccccc2)CN1C(=O)CN
- Activity (Mus musculus [1]): 135.7%
- remaining at 3 h [2]: 99%
